Results on 23 molecules are retold here after ChEMBL document CHEMBL2311285, “3-Thiomorpholin-8-oxo-8H-acenaphtho [1,2-b] pyrrole-9-carbonitrile (S1) derivatives as pan-Bcl-2-inhibitors of Bcl-2, Bcl-xL and Mcl-1” (Bioorg Med Chem, 2013).

As usually defined, the IC50 is the midpoint of a concentration-inhibition curve. A higher IC50 goes with a need for much substance. The solubility is the dissolved amount per volume that the medium holds.

The target of one data set is Bcl-2-like protein 1 (Homo sapiens, UniProt Q07817). Briefly: Binding affinity to N-terminal 8xHis tagged cBcl-XL (unknown origin) expressed in Escherichia coli BL21 (DE3) by ELISA.
Data set [1] deals with T1, Apoptosis regulator Bcl-2 (Homo sapiens, UniProt P10415). Kind of data set: Binding affinity to human Bcl-2 (unknown origin) by ITC assay. In general terms: Isothermal titration calorimetry measures the heat released or taken up as one component is titrated into another.
The target in data set [2] is T1, Apoptosis regulator Bcl-2. Briefly: Binding affinity to human Bcl-2 (unknown origin) by biotin-Bim displacement based ELISA. Background: ELISA stands for enzyme-linked immunosorbent assay.
Data set [3] has as its target T2, Induced myeloid leukemia cell differentiation protein Mcl-1 (Homo sapiens, UniProt Q07820). Briefly: Binding affinity to cMcl-1 (residues 171 to 327) (unknown origin) by biotin-Bim displacement based ELISA. In short, it runs like this: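 Competitive ELISA: biotin-Bim (residues 81-106) at 0.09 µg/mL in blocking buffer bound to streptavidin-coated wells for 1.5 h. Serial compound dilutions (from 10 mM DMSO stock) containing 0.01% Triton X-100 preincubated 1 h with 20 nM His-tagged protein in PBS, then transferred to wells for 2 h. Anti-His-HRP added for 1 h, then TMB for 30 min, stopped with H2SO4. Room temperature throughout.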

The target of data set [4] is T2, Induced myeloid leukemia cell differentiation protein Mcl-1. Briefly: Binding affinity to cMcl-1 (residues 171 to 327) (unknown origin) by ITC assay. In short, it runs like this: (§1)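 ITC at 25 °C in 20 mM Tris pH 8.0, 150 mM NaCl, 1% DMSO. For wild-type versus R263A comparison, 16 × 2.5 µL injections of 500 µM compound into 50 µM protein. Data were corrected against a buffer-only cell titrated with compound and fitted to a one-site model to give Kd.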

In data set [5] the target is Induced myeloid leukemia cell differentiation protein Mcl-1 (Homo sapiens, UniProt Q07820, R263A). Briefly: Binding affinity to cMcl-1 R263A mutant (unknown origin) by ITC assay. The format is single protein. In short, it runs like this:
as §1

Data set [6] in a line: Solubility in 1% DMSO/H2O. It is filed as physicochemical.
In another data set the test system is HL-60. Briefly: Induction of apoptosis in human HL60 cells assessed as cytochrome c release at 5 uM incubated for 12 hrs by Western blotting method. The format is functional, cell-based. The gist of the method: (§2)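 Cells treated 12 h with 5 µM compound, then lysed in digitonin lysis buffer. After centrifugation, the cytosolic supernatant (S-100) was probed for cytochrome c by western blot. A parallel harvest was used for Mcl-1/Bak and Bcl-2/Bax co-immunoprecipitation.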
(In general: In western blotting, separated proteins are transferred to a membrane and probed.)

For the next data set, the system named is MCF7. Briefly: Induction of apoptosis in human MCF7 cells assessed as cytochrome c release at 5 uM incubated for 12 hrs in presence of Bax/Bak ShRNA by Western blotting method. The format is functional, cell-based. The gist of the method:
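Wild-type MCF-7 cells and Bax/Bak shRNA-transfected MCF-7 cells were treated with 5 µM compound. Cytochrome c was detected by western blot in the S-100 cytosolic fraction, obtained from digitonin lysis and centrifugation.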

The subject of the next data set is K562. Kind of data set: Induction of apoptosis in human K562 cells assessed as cytochrome c release at 5 uM incubated for 12 hrs by Western blotting method. It is filed as functional, cell-based. The gist of the method:
as §2

The structures appear in SMILES notation. Converted amounts (≈) assume the structure as drawn. The source made the active and inactive calls. The rule behind the calls is not given here.

Bcl-2-like protein 1, sequence (Q07817 whole entry): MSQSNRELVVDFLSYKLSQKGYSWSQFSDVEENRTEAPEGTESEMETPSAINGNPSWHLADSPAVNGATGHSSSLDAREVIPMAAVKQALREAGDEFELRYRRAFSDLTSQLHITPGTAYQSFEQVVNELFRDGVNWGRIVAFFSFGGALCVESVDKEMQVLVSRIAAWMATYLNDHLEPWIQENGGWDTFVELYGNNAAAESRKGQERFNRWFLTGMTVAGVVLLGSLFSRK
T2 sequence (Q07820 whole entry, the tested form may be a part): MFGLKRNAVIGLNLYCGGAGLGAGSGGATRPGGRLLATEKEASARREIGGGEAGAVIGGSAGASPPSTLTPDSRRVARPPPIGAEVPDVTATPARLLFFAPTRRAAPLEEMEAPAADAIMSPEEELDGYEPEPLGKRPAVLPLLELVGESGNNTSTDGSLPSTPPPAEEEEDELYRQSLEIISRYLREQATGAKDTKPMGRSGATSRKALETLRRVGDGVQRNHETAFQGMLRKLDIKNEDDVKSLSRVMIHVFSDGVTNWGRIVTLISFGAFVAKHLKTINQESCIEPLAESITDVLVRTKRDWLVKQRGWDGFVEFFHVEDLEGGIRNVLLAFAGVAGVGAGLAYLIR
Induced myeloid leukemia cell differentiation protein Mcl-1 (Homo sapiens, UniProt Q07820, R263A), sequence (Q07820 whole entry R263A): as the sequence (Q07820 whole entry, the tested form may be a part) above, with R263A counted along it
T1 sequence (P10415 whole entry): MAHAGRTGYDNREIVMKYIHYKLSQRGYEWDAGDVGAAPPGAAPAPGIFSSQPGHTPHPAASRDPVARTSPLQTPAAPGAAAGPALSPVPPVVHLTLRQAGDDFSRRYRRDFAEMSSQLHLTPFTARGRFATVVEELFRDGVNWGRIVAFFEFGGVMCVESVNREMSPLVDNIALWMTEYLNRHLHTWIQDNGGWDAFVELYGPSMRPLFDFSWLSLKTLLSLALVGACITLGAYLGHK

Take `CCCCCCNC1=C2C(=NC1=O)c1cccc3c(Oc4ccc(C(C)C)cc4)ccc2c13`: the half-maximal inhibitory concentration (IC50) turned out to be 162 nM at Bcl-2-like protein 1, 184 nM in [2] and 75 nM in [3]. Moreover, the Kd in data set [1] is 182 nM; in data set [4] (read-out: Kd), 802 nM; in data set [4] (read-out: pKd (converted)) it was 79.4 nM; in data set [5] it was 19200 nM.

Regarding `Nc1ccc(Sc2ccc3c4c(cccc24)C2=NC(=O)C(NCCCc4ccccc4)=C23)cc1`, the concentration in solution in [6] (solubility) came to 18 µg/mL (≈ 39 µM). Besides, the IC50 at Bcl-2-like protein 1 turned out to be 18 nM; in [2], 20 nM; in data set [3] it was 10 nM. Besides, the Kd was 20 nM in data set [1], 105 nM in data set [4] (read-out: Kd), 10 nM in [4] (read-out: pKd (converted)) and 2340 nM in data set [5]. Also, the result in the data set with HL-60 and with K562 was Active. Further, the outcome in the data set on MCF7 was inactive.

Regarding `CCCCNC1=C2C(=NC1=O)c1cccc3c(Sc4ccc(N)cc4)ccc2c13`, the concentration in solution in [6] (solubility) came to 27 µg/mL (≈ 67.6 µM). Besides, the half-inhibitory concentration (IC50) is 165 nM at Bcl-2-like protein 1, 190 nM in data set [2] and 50 nM in [3]. The Kd in data set [1] was 191 nM; in data set [4] (read-out: Kd), 512 nM; in data set [4] (read-out: pKd (converted)), 50.1 nM; in [5], 12800 nM. Also, the outcome in the data set with HL-60 and with K562 was Active. Further, the result in the data set with MCF7 was inactive.

For the molecule `CC(C)c1ccc(Oc2ccc3c4c(cccc24)C2=NC(=O)C(NCCCc4ccccc4)=C23)cc1`, the 50% inhibitory concentration (IC50) was 37 nM at Bcl-2-like protein 1, 42 nM in data set [2] and 39 nM in data set [3]. Moreover, the Kd is 41.7 nM in data set [1] and 38.9 nM in [4] (read-out: pKd (converted)).

For `CCOC(=O)C1=C2C(=NC1=O)c1cccc3c(N4CCSCC4)ccc2c13`, the IC50 in [2] is 2200 nM; in data set [3] it was above 10000 nM.

On to `Cc1cc2c(C(C)C)c(O)c(O)c(C=O)c2c(O)c1-c1c(C)cc2c(C(C)C)c(O)c(O)c(C=O)c2c1O` [GOSSYPOL], for which the Kd in data set [4] (read-out: Kd) stood at 2320 nM. For the same molecule, in the data set with MCF7, the outcome was Active.

`COc1ccc(Sc2ccc3c4c(cccc24)C2=NC(=O)C(C#N)=C23)cc1`: the figures for the IC50 (on Bcl-2-like protein 1; in data set [2]; in data set [3]) were 833 nM, 945 nM and 388 nM, respectively. Besides, the Kd was 955 nM in data set [1] and 389 nM in data set [4] (read-out: pKd (converted)).

As to `O=C1N=C2C(=C1NCCCc1ccccc1)c1ccc(Sc3ccc(OO)cc3)c3cccc2c13`, the figures for the half-maximal inhibitory concentration (IC50) (at Bcl-2-like protein 1; in data set [2]; in data set [3]) were 53 nM, 57 nM and 42 nM, respectively. The Kd was 57.5 nM in data set [1] and 41.7 nM in [4] (read-out: pKd (converted)).

Turning to `CCCCNC1=C2C(=NC1=O)c1cccc3c(N4CCSCC4)ccc2c13`, the IC50 was 171 nM on Bcl-2-like protein 1, 198 nM in [2] and 79 nM in [3]. Moreover, the Kd in [1] was 200 nM; in [4] (read-out: pKd (converted)), 79.4 nM.

With `CCCCCCNC1=C2C(=NC1=O)c1cccc3c(Sc4ccc(OC)cc4)ccc2c13`, the IC50 at Bcl-2-like protein 1 worked out at 181 nM; in [2] it was 206 nM; in data set [3] it was 78 nM. Moreover, the Kd in [1] is 204 nM; in [4] (read-out: pKd (converted)), 77.6 nM.

Take `CC(C)c1ccc(Oc2ccc3c4c(cccc24)C2=NC(=O)C(C#N)=C23)cc1`: the IC50 is 650 nM at Bcl-2-like protein 1, 739 nM in [2] and 321 nM in data set [3]. Also, the Kd is 759 nM in data set [1] and 324 nM in [4] (read-out: pKd (converted)).

For `O=C1N=C2C(=C1NCc1ccccc1)c1ccc(N3CCSCC3)c3cccc2c13`, the IC50 is above 10000 nM in data set [2] and 521 nM in data set [3].

With `CCCCNC1=C2C(=NC1=O)c1cccc3c(Oc4ccc(C(C)C)cc4)ccc2c13`, the IC50 at Bcl-2-like protein 1 worked out at 283 nM; in data set [2] it was 322 nM; in data set [3] it was 141 nM. Further, the Kd in [1] was 324 nM; in [4] (read-out: pKd (converted)), 141 nM.

With `CCCCCCNC1=C2C(=NC1=O)c1cccc3c(N4CCSCC4)ccc2c13`, the IC50 stood at 85 nM at Bcl-2-like protein 1, 96 nM in [2] and 37 nM in [3]. The Kd in data set [1] is 95.5 nM; in [4] (read-out: pKd (converted)), 37.2 nM.

`N#CC1=C2C(=NC1=O)c1cccc3c(N4CCSCC4)ccc2c13`: the concentration in solution in data set [6] (solubility) was 2 µg/mL (≈ 6.04 µM). The values for the half-inhibitory concentration (IC50) (on Bcl-2-like protein 1; in data set [2]; in [3]) were 625 nM, 715 nM and 95 nM, respectively. In addition, the Kd is 708 nM in [1], 954 nM in [4] (read-out: Kd), 95.5 nM in [4] (read-out: pKd (converted)) and 28700 nM in data set [5].

Consider `CC(C)NC1=C2C(=NC1=O)c1cccc3c(N4CCSCC4)ccc2c13`, for which the IC50 is above 10000 nM in data set [2] and 2500 nM in [3].

`CCCCCCNC1=C2C(=NC1=O)c1cccc3c(Sc4ccc(N)cc4)ccc2c13`: the IC50 worked out at 71 nM on Bcl-2-like protein 1, 80 nM in [2] and 30 nM in [3]. For the same molecule, the Kd is 79.4 nM in data set [1] and 29.5 nM in data set [4] (read-out: pKd (converted)).

With `N#CC1=C2C(=NC1=O)c1cccc3c(Sc4ccc(N)cc4)ccc2c13`, the half-inhibitory concentration (IC50) on Bcl-2-like protein 1 was determined as 291 nM; in data set [2], 331 nM; in data set [3], 90 nM. Besides, the Kd is 331 nM in [1] and 91.2 nM in data set [4] (read-out: pKd (converted)).

For the molecule `CCCOC(=O)C1=C2C(=NC1=O)c1cccc3c(N4CCSCC4)ccc2c13`, the IC50 is 2100 nM in [2] and above 10000 nM in [3].

In [3], `CCCCCNC1=C2C(=NC1=O)c1cccc3c(N4CCSCC4)ccc2c13` yielded an IC50 of 37 nM. This lies in the double-digit nanomolar range.

`O=C1N=C2C(=C1NCCCCCc1ccccc1)c1ccc(N3CCSCC3)c3cccc2c13`: the results for the IC50 in data set [2] and in data set [3] were 1300 nM and 1100 nM, respectively.

For the molecule `CCCCNC1=C2C(=NC1=O)c1cccc3c(Sc4ccc(OC)cc4)ccc2c13`, the IC50 was found to be 315 nM at Bcl-2-like protein 1, 356 nM in [2] and 150 nM in data set [3]. For the same molecule, the Kd in data set [1] was 355 nM; in data set [4] (read-out: pKd (converted)), 151 nM.

As for `O=C1N=C2C(=C1NCCCc1ccccc1)c1ccc(N3CCSCC3)c3cccc2c13`, the values for the half-inhibitory concentration (IC50) (on Bcl-2-like protein 1; in data set [2]; in data set [3]) were 43 nM, 49 nM and 15 nM, respectively. The Kd in data set [1] was 49 nM; in data set [4] (read-out: pKd (converted)) it was 15.1 nM.
